High-throughput results (PubChem)
LMPTP inh: LMPTP (human) inhibition. P24666. recombinant LMPTP-A, OMFP fluorogenic substrate, fluorescence intensity. inhibition, % at 20 µM. actives 0.22% (n = 360,000). AID 651560;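 active = compounds that cut the enzyme signal by at least half of the control window in the single-dose screen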;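 note: plate controls were DMSO wells with enzyme plus substrate for no effect and substrate without enzyme for full effect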
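Test system: LMPTP-A, protein tyrosine phosphatase of low molecular weight; Input: 0.625 nM enzyme; Incubation: 50 min dark incubation at room temperature; Signal: endpoint fluorescence intensity from OMFP dephosphorylation; Read-out basis: % inhibition versus control wells.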
DNMT1 block: blocks human DNA methyltransferase DNMT1; inhibition (reported as % activation of signal), % at 10 µM; actives 0.83% (n = 360,000); DNMT1 molecular beacon, Hinp1I cleavage, fluorescence; AID 588458; P26358; in the data active = inhibition above about 50%
STEP inh: STEP (human) phosphatase inhibition; P54829; recombinant STEP, OMFP fluorogenic substrate, fluorescence; inhibition, % at 20 µM; actives 0.25% (n = 360,000);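 active = inhibition at 20 µM, scaled per plate between control wells, above about 37%, limit read from the data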;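 note: 0% = DMSO with enzyme and substrate and 100% = substrate only without enzyme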
Target sequence (P54829 whole entry, looked up): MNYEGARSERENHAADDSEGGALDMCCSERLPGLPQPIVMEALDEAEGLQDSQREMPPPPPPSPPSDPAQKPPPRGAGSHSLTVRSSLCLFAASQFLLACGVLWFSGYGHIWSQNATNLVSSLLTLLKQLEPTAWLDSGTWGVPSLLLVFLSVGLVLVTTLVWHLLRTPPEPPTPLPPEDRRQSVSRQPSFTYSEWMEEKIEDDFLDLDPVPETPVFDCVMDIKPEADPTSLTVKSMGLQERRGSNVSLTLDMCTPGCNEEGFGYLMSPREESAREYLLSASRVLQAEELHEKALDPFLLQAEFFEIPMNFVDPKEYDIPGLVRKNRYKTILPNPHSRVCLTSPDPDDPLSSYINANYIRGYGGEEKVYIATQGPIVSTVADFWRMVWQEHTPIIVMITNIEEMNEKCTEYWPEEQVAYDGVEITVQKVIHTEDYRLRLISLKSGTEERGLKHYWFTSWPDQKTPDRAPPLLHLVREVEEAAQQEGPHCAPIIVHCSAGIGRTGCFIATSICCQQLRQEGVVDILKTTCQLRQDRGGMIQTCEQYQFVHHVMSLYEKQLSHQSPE
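System: STEP (striatal-enriched tyrosine phosphatase) enzyme, cell-free; medium: Bis-Tris pH 6.0 buffer with DTT, detergent; dosing: 20 µM, 1% DMSO; times: reaction 20 min, ambient temperature; detection: fluorescence, 480/540 nm; read-out basis: normalized % inhibition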
SUMO1-SIM PPI: modulators of human SUMO1-mediated protein-protein interactions. inhibition, % at 20 µM. SUMO1 binding to a labelled peptide, TR-FRET, 1 h. actives 0.33% (n = 360,000). P63165; in the data active = inhibition above about 37%
Target sequence (P63165 whole entry, looked up): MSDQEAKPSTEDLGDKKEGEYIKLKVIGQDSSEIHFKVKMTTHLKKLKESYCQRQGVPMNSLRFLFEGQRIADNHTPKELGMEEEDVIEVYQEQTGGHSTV
Scp-1 inhibitor: Scp-1 (human) phosphatase inhibition; Recombinant Scp1, phosphopeptide, malachite green phosphate absorbance; Q9GZU7; inhibition, % at 20 µM; actives 0.88% (n = 340,000);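 active = inhibition above about 50% at 20 µM, limit read from the data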;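 note: plate controls were DMSO wells with enzyme for no effect and wells lacking enzyme for full effect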
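assay system = SCP-1 phosphatase catalytic domain, residues 76-261 | buffer or medium = 50 mM Tris acetate pH 5.5, 0.005% Tween-20, 10 mM MgCl2 | incubation = enzyme reaction 45 min at room temperature, colour 5 min, stabilisation 30 min | signal = Phosphate-binding colour reagent, absorbance read at 630 nm | measure = % inhibition at 20 µM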
Active calls of the source: *; i = inactive; . = not tested or not shown; + = active, no number; ! = not confirmed by another sample. Most compounds without a hit are left out; they make up all but 1.7% or so of the library.

SMILES | LMPTP inh | DNMT1 block | STEP inh | SUMO1-SIM PPI | Scp-1 inhibitor
O=C(CCCN1C(=O)/C(=C\c2ccccc2)SC1=S)Nc1ccc(C(=O)O)cc1 | 2.2 | 0.8 | 1.3 | -22.8 | 1.4
Cc1ccc(Cn2c(CCNc3nc(-c4ccc(C)cc4)cs3)nc3cc(C(=O)NCCCO)ccc32)cc1 | 2.0 | -77.8 | -0.8 | 51.9* | -3.0
C#CCOCCOCCOCCNc1nc(N2CCN(C(=O)CCCCCCCCCCNC(=O)Cn3cc(CCCCCN)nn3)CC2)nc(N2CCN(C(=O)CCCCCCCCCCNC(=O)[C@H]([C@@H](C)CC)n3cc(CCCCN=C(N)N)nn3)CC2)n1 | 5.0 | -32.2 | 7.7 | 38.6* | 40.2
Cc1ccc(Cl)cc1NC1=C/C(=N\S(=O)(=O)c2cccs2)c2ccccc2C1=O | 5.5 | 56.8*! | 4.5 | -8.6 | -12.4
CNc1ccc(-c2cccc(C(=O)N3CCOCC3)c2)cn1 | -3.5 | 5.8 | -0.3 | -2.0 | .
O=c1cc(CSc2nc(NCc3ccccc3)c3ccccc3n2)nc2ccc(Cl)cn12 | 53.3* | -2.4 | 0.1 | -15.5 | 0.6
CCc1ccc(Nc2n[n+](-c3ccccc3)c(-c3c(Cl)cccc3Cl)s2)cc1 | 70.5* | -0.4 | 2.9 | -34.2 | 19.6
Cc1ccc(S(=O)(=O)NCCC(=O)NCCc2ccc(S(N)(=O)=O)cc2)cc1C | -0.1 | -9.4 | 1.1 | 0.0 | -1.1
CN(CCCS(=O)(=O)[O-])c1ccc(/C=C/c2ccc3ccccc3[n+]2C)cc1 | 1.1 | 6.4 | 0.6 | -38.6 | 36.3
CCOc1ccc(C(=O)NCC(=O)OCC(=O)Nc2cccc(S(=O)(=O)N3CCCC3)c2)cc1 | 0.2 | -1.2 | 2.5 | 47.9* | -5.6
CC(C)(CN1CCc2ccccc2C1)NS(=O)(=O)c1ccc(Cl)cc1 | 1.9 | -2.6 | 0.5 | 44.6* | -5.2
C=CCNC(=O)[C@H]1N2C(=O)c3ccccc3C2SC1(C)C (some centres undefined) | -3.4 | -0.2 | 1.9 | 0.4 | -12.3
O=C(Nc1ccc2c(c1)OCO2)c1cc(-c2ccc(O)cc2)on1 | 0.6 | -11.1 | -3.0 | 38.8* | -10.1
COc1ccccc1CNC(=O)COC(=O)c1cnccn1 | -1.0 | 0.4 | 1.6 | -1.5 | 43.0
CCC(CN(C)C)Oc1cc(NCc2ccccc2)c2ncn(C(C)C)c2c1 (centres undefined) | 4.9 | 60.6* | -1.9 | 4.5 | 1.6
COc1ccc(N2CC(C(=O)OCC(=O)Nc3cccc(C)c3C)CC2=O)cc1 (centres undefined) | -0.5 | 0.4 | -2.8 | 7.5 | -7.2
Cc1ccc(S(=O)(=O)N2[C@@H](c3ccc(C(C)(C)C)cc3)C(C(=O)O)=CC[C@H]2c2ccc(Cl)c(Cl)c2)cc1 | 2.1 | 37.5 | -0.9 | 42.9* | -13.8
C[C@@H]1CC=C[C@@H]2[C@H]1C(=O)N(Cc1ccccc1)[C@H]2c1cccc(Br)c1 | 2.8 | 4.3 | 2.9 | 1.4 | 1.3
COC(=O)[C@H](C)N1C/C=C\COc2c(Cl)cc(Cl)cc2S1(=O)=O | -0.4 | 3.8 | -0.7 | 6.4 | 3.9
COc1ccccc1Nc1ccc2c(O)cc(S(=O)(=O)O)cc2c1 | 84.9* | 94.5* | 97.1* | 91.6* | 81.5*
CCn1c(=NC(=O)c2ccc(S(=O)(=O)N3CCOCC3)cc2)sc2cccc(OC)c21 | 2.4 | -7.1 | -3.0 | 42.7* | -12.6
CCCN(CCC)C(=O)CC(c1ccc(F)cc1)c1ccco1 (centres undefined) | 0.7 | 12.5 | 48.1* | -2.9 | -8.7
CCn1cc(C(=O)O)c(=O)c2cc(F)c(N3CCN(C(=S)NC(=O)c4ccc(Br)cc4)CC3)cc21 | 60.8* | -1.8 | 3.1 | 24.5 | -7.2
O=C(NC1(O)C(=O)c2ccccc2C1=O)c1c(Cl)cccc1Cl | 3.2 | 52.7* | 0.0 | 10.3 | 7.4
Cc1ccccc1OC1(C)CCN(Cc2ccc(-c3ccccn3)cc2)C1 (centres undefined) | 2.4 | 4.9 | 2.4 | 0.8 | .
SMILES | LMPTP inh | DNMT1 block | STEP inh | SUMO1-SIM PPI | Scp-1 inhibitor
O=C(CCCC(=O)c1ccccc1)Nc1ccc(F)cc1 | -1.5 | 4.8 | 1.1 | -4.5 | -12.3
Cc1cc(-c2nn(-c3ccccc3)cc2/C=C2\SC(N)=NC2=O)ccc1OC(C)C | 0.7 | -17.7 | -0.2 | -6.7 | -2.1
CCOc1cc(OCC)cc(C(=O)N2CCC[C@H]2C(=O)N2CCC[C@H]2C(=O)N(C)Cc2ccccc2)c1 | 8.5 | . | . | 58.6* | .
Cc1cccc(N2CCN(S(=O)(=O)c3ccc4c(c3)CCCN4C(=O)C3CCC3)CC2C)c1 (centres undefined) | 4.7 | 1.4 | 2.2 | -0.5 | -3.8
COc1ccc2cc1Oc1ccc(cc1)C[C@H]1c3c(cc(OC)c4c3Oc3c(ccc5c3[C@H](C2)N(C)CC5)O4)CCN1C | 68.4* | -35.6 | 5.5 | -27.6 | 4.1
Cc1c(C(=O)OCc2ccccc2)[nH]c2c1C(=O)CC(c1ccco1)C2 (centres undefined) | 79.1* | 67.9* | 3.0 | 8.3 | 71.3*
CO/N=C(/C(=O)N[C@@H]1C(=O)N2C(C(=O)O)=CCS[C@H]12)c1cnc(N)s1 | 13.7 | 97.8* | 77.5* | 105.8* | .
CCc1nc(N)nc(N)c1-c1ccc(N(C)Cc2ccccc2)c([N+](=O)[O-])c1 | 78.7* | -9.6 | -0.5 | -18.8 | -0.3
Oc1ccccc1/C=N/Nc1cc(N2CCCC2)nc(N2CCCC2)n1 | 8.3 | 57.8* | 8.2 | 33.5 | -30.4
COc1ccc(C(=O)NNC(=O)c2ccc3ccccc3c2O)cc1 | -1.9 | -2.5 | 6.2 | 3.2 | 20.9
Cc1cc(-c2ccccc2)nc(Nc2nc3c(C)cccc3c(=O)[nH]2)n1 | 7.2 | 47.7 | -0.2 | 52.6* | -8.4
Nc1ccc(-c2c3ccc(=O)cc-3oc3cc(O)ccc23)c(C(=O)O)c1 | 10.7 | + | -109.7 | i | -2.4
NS(=O)(=O)c1ccc(CCNC(=O)c2cc3ccccc3s2)cc1 | 1.5 | 1.7 | 5.6 | 9.2 | 58.1*
Cc1nn(C2CCS(=O)(=O)C2)c2nc(C3CC3)cc(C(=O)Nc3ccc(C(N)=O)cc3)c12 (centres undefined) | -0.2 | 1.2 | 1.1 | 7.9 | 1.8
CCn1cnc2cc(NCc3ccc(OC)cc3)ccc21 | -0.1 | -2.9 | 3.3 | -2.7 | -9.7
Cc1cccc(N2C(=O)c3cccc4c(N)ccc(c34)C2=O)c1 | -8.4 | 75.3* | -114.7 | -107.3 | 0.5
CCCCn1nnnc1C(c1cc2ccccc2o1)N(C)Cc1ccc(Cl)cc1 (centres undefined) | 3.7 | . | . | 2.4 | .
Cc1cc(Cl)c2oc(C(=O)N(C)CC3CCOCC3)c(C)c2c1 | -0.5 | -3.3 | -1.9 | 0.6 | 1.2
COc1cccc(S(=O)(=O)N(C)C[C@@H]2Oc3cc(C#CCN(C)C)ccc3S(=O)(=O)N([C@H](C)CO)C[C@@H]2C)c1 | -1.6 | -4.0 | -0.6 | -7.2 | .
COc1ccc(OCC(O)CNS(=O)(=O)c2cccc(Cl)c2)cc1 (centres undefined) | -1.6 | -1.8 | -3.7 | -0.3 | -16.9
COc1ccc(N(Cc2ccccc2)S(=O)(=O)c2cccc(C(=O)Nc3ncccc3C)c2)cc1 | 2.1 | -6.1 | 0.3 | 1.1 | 9.8
CC(C)CC(=O)Nc1ccc(C(=O)CN2C(=O)NC3(CCOc4ccccc43)C2=O)cc1 (centres undefined) | -0.5 | -0.4 | -2.1 | 0.4 | -0.1
O=C(N/N=C1\C(=O)c2cccc3cccc1c23)c1ccc(O)cc1 | 16.9 | 44.1 | 10.1 | 41.3* | 23.9
